Shown are actives, neighbours in structure and some others; about 2.3% of the full set was active somewhere.
TRPC4 PAM: allosterically enhances the mouse TRPC4 cation channel; Q9QUQ5; HEK293 TRPC4beta/mu-opioid, DAMGO EC20, Fluo-4 Ca2+ flux; active compounds read high; B-score at 10 µM; 0.42% of 310,000 active; AID 2227;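 active = B-score of calcium response area above 5 SD of library B-scores, with initial fluorescence ratio within 5 SD of library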
Target sequence (Q9QUQ5 whole entry, looked up): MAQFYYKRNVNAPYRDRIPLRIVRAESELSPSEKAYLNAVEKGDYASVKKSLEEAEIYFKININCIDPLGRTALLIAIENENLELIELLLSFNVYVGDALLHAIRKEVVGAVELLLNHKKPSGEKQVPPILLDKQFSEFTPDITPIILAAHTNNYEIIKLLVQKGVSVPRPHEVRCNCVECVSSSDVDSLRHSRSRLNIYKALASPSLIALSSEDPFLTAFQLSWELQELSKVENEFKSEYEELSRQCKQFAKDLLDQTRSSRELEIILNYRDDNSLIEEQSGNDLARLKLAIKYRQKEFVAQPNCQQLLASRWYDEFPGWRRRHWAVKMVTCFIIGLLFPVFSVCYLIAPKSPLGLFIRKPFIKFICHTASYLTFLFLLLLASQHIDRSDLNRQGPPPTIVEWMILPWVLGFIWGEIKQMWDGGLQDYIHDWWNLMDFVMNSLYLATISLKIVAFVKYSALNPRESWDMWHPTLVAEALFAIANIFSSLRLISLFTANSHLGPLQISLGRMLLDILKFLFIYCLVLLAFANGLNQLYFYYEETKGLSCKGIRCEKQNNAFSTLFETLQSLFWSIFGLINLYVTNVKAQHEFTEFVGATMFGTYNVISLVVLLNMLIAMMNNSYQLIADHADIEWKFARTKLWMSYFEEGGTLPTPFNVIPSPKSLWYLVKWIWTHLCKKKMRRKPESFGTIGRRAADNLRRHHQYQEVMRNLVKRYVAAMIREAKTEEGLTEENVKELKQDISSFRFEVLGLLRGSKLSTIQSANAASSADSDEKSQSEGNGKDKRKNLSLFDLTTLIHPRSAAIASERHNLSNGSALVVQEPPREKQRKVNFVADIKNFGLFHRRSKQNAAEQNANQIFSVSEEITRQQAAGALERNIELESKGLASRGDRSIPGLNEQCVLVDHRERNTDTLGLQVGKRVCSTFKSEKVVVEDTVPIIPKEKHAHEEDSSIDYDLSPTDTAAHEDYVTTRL
TRPC6 act: activates the mouse TRPC6 cation channel. B-score at 10 µM. Q61143. HEK293-TRPC6 membrane potential dye fluorescence; active compounds read high. 0.13% of 310,000 active. AID 2550;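 active = B-score of the integrated fluorescence ratio above library mean plus 3 SD, and starting fluorescence ratio within library mean plus 5 SD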;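 note: higher score means more depolarization so channel activation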
TRPC6 inhibitor: mouse TRPC6 channel inhibition | HEK293-TRPC6, membrane potential dye, ACh-evoked depolarization; active compounds read low | B-score at 10 µM | 1.1% of 310,000 active;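 active = B-score under library mean minus 3 SD, initial fluorescence not abnormally high, positive integrated signal ratio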;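 note: B-score derived from integrated fluorescence ratio over the kinetic read; more negative B-score means stronger inhibition of depolarization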
TRPC4 agonist: TRPC4 (mouse) channel activation. HEK293 TRPC4beta/mu-opioid, Fluo4 calcium fluorescence; active compounds read high. 0.49% of 310,000 active. B-score at 10 µM;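 active = B-score above 5 SD of library B-scores, and initial fluorescence ratio not above library mean plus 5 SD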;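 note: positive B-score marks a calcium rise read as TRPC4 activation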
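Assay system – TRPC4beta and mu-opioid receptor HEK293 stable cells · Measured by – Fluo4 fluorescence, kinetic · Schedule – dye loading 45 min room temperature, 110 s kinetic read · Read-out – B-scored integrated calcium fluorescence ratio · Controls – buffer and maximal DAMGO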
TRPC4 inh: TRPC4 (mouse) channel inhibition; Q9QUQ5; HEK293 TRPC4beta/mu-opioid, DAMGO-evoked Fluo4 calcium flux; active compounds read low; B-score at 10 µM; 0.39% of 300,000 active; AID 2247;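 active = B-score over 3 SD under the library average, no early fluorescence shift, positive overall ratio signal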
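System: stable TRPC4beta/mu-opioid receptor HEK293 cells; Dosing: single-point compound dosing; Measured by: Fluo4 Ca2+ flux fluorescence; Read-out basis: per-well B score of integrated baseline-normalized Fluo4 ratio.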
TRPC4 spec 2: second selectivity test of TRPC6 inhibitors: effect on mouse TRPC4 | inhibition, % at 10 µM | shares compounds with TRPC6 inhibitor | HEK293 TRPC4/MOR, membrane potential dye fluorescence; channel activated by saturating DAMGO dose | 42% of 920 active;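 active = compounds whose fluorescence signal differed from control wells by over 3 SD, either direction, in both duplicate plates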
TRPC4 spec: mouse TRPC4 off-target activity of TRPC6 inhibitors; shares compounds with TRPC6 inhibitor; HEK293 TRPC4/mu-opioid, membrane potential fluorescence; activity change, negative = inhibition, % at 10 µM; 61% of 920 active; AID 2777;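 active = rise or fall in signal beyond 3 SD of buffer-only wells in both replicate plates, either sign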;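 note: integrated kinetic ratio of fluorescence range over baseline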
HEK293 MPD ctr 2-1: second counter-screen for TRPC6 inhibitors: parental HEK293 cells; shares compounds with TRPC6 inhibitor; parental HEK293 membrane potential dye fluorescence; maximal acetylcholine challenge after compound addition; signal change vs control, % at 10 µM; 31% of 920 active; AID 2779;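 active = membrane potential signal moving either way by over 3 SD of the maximum-effect control, in both duplicate plates, meaning non-specific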
HEK293 MPD ctr-1: checks TRPC6 inhibitor effects in parental HEK293 cells; shares compounds with TRPC6 inhibitor; membrane potential signal change, % at 10 µM; 60% of 920 active; parental HEK293 membrane potential dye fluorescence;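 active = membrane potential signal shifting up or down by more than 3 SD of buffer-only wells, on both duplicate plates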
HEK293 MPD ctr-2: parental HEK293 nonspecific activity of TRPC6 modulators. shares compounds with TRPC6 inhibitor. membrane potential dye fluorescence. membrane potential signal change, % at 10 µM. 51% of 2,400 active;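 active = membrane potential signal moves up or down beyond 5 SD from buffer-only wells, on both duplicate plates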
HEK293 MPD ctr 2-2: second counter-screen for TRPC6 modulators: effect in parental HEK293 cells; shares compounds with TRPC6 inhibitor; membrane potential dye fluorescence; after compound, maximal acetylcholine stimulation; inhibition, % at 10 µM; 14% of 2,400 active; AID 488926;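 active = membrane potential signal drops by more than 5 SD from the mean control signal, in both duplicate plates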
TRPC4/MOR mod: mouse TRPC4 off-target activity of TRPC6 modulators | shares compounds with TRPC6 inhibitor | HEK293 TRPC4/mu-opioid, membrane potential fluorescence | percent change from control (negative = decrease, positive = increase), % at 10 µM | 69% of 2,400 active | AID 488927;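 active = membrane potential signal moved up or down beyond 5 SD of buffer control wells, in both duplicate plates, actives on both sides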
TRPC4 ctr inh 2: second check of whether TRPC6 modulators also affect mouse TRPC4; inhibition, % at 10 µM; shares compounds with TRPC6 inhibitor; 55% of 2,400 active; HEK293 TRPC4/mu-opioid, membrane potential dye fluorescence; stimulated with maximal-effect DAMGO; AID 488928;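 active = drop in membrane potential signal beyond 5 SD of the control wells in both duplicate plates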;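 note: TRPC4 counter screen for TRPC6 hits run under conditions tuned for TRPC6 not TRPC4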
TRPC6 inh conf: mouse TRPC6 inhibitor confirmation; shares compounds with TRPC6 inhibitor; HEK293-TRPC6, membrane potential dye, ACh-evoked depolarization; inhibition, % at 10 µM; 43% of 3,300 active;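 active = fluorescence ratio falls more than 5 SD below the full-stimulation control mean, in both duplicate runs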;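 note: integrated fluorescence ratio of peak minus minimum over baseline after agonist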
TRPC6 act conf: mouse TRPC6 activator confirmation; shares compounds with TRPC6 inhibitor; HEK293-TRPC6 membrane potential dye fluorescence, FDSS; activation, % at 10 µM; 11% of 2,800 active; AID 488961;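 active = ratio signal rise beyond 5 SD above unstimulated control wells' mean, seen in both duplicate runs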
Of the large screens only hits and unclear results are named; the others gave an inactive call (follow-up assays come after a bar, where shown).

Cn1c(N2CCNCC2)nc2ccccc21	TRPC4 agonist 105
CCN(CC)CCCOC(=O)C(OC)(c1ccccc1)c1ccccc1	TRPC6 inhibitor -6.4 | HEK293 MPD ctr-2 153% | HEK293 MPD ctr 2-2 78% | TRPC4/MOR mod 34% | TRPC4 ctr inh 2 inactive | TRPC6 inh conf 61%
Cc1ccc(S(=O)(=O)N(c2cc(Cl)c(O)c(Cl)c2)P(=O)(OC(C)C)OC(C)C)cc1	none
O=[N+]([O-])c1cc(F)c(N2CCCC2)cc1N1CCNCC1	TRPC6 inhibitor -6.9 | TRPC4 spec 2 48% | TRPC4 spec -29% | HEK293 MPD ctr 2-1 inactive | HEK293 MPD ctr-1 -399% | TRPC6 inh conf inactive | TRPC6 act conf inactive
C=CCn1c(O)c(C(C)=Nc2ccc(C(=O)O)cc2)c(=O)[nH]c1=O	none
COc1ccccc1N1CCNCC1	none
Cc1cccc(-c2nc3ccc(C(=O)N4CCC5(CC4)OCCO5)cc3nc2-c2cccc(C)c2)c1	TRPC6 act 13, TRPC6 inhibitor -7.3 | HEK293 MPD ctr-2 inactive | HEK293 MPD ctr 2-2 inactive | TRPC4/MOR mod 14% | TRPC4 ctr inh 2 inactive | TRPC6 inh conf 79% | TRPC6 act conf 116%
CN1C(=O)/C(=C/c2ccc(N3CCCCCC3)o2)C(=O)NC1=S	TRPC6 act 19 | HEK293 MPD ctr-2 472% | HEK293 MPD ctr 2-2 inactive | TRPC4/MOR mod 50% | TRPC4 ctr inh 2 inactive | TRPC6 inh conf inactive | TRPC6 act conf 93%
CN1CCN(c2ccc3c(c2)S(=O)(=O)c2ccccc2C3=O)CC1	TRPC6 inhibitor -5.3 | HEK293 MPD ctr-2 90% | HEK293 MPD ctr 2-2 inactive | TRPC4/MOR mod -52% | TRPC4 ctr inh 2 32% | TRPC6 inh conf inactive | TRPC6 act conf inactive
CN1CCN(c2cc(N3CCCCCC3)c(F)cc2[N+](=O)[O-])CC1	TRPC6 inhibitor -6 | HEK293 MPD ctr-2 -88% | HEK293 MPD ctr 2-2 inactive | TRPC4/MOR mod -24% | TRPC4 ctr inh 2 54% | TRPC6 inh conf 41% | TRPC6 act conf inactive
CC(C)CC(NC(=O)C1CCCCC1)C(=O)N1CCC2(CC1)OCCO2 (stereo not drawn)	none
O=C(c1cc([N+](=O)[O-])ccc1N1CCNCC1)N1CCOCC1	none
CCN(CC)C(=O)c1ccc(NC(=O)c2cccc(C(F)(F)F)c2)cc1	none
COc1ccc(C(=O)C2CCCN(Cc3ccc(C)s3)C2)c(OC)c1 (stereo not drawn)	none
COc1ccc(Cc2c(O)[nH]c(=O)[nH]c2=O)c(OC)c1	TRPC6 act 16 | HEK293 MPD ctr-2 inactive | HEK293 MPD ctr 2-2 inactive | TRPC4/MOR mod inactive | TRPC4 ctr inh 2 inactive | TRPC6 inh conf inactive | TRPC6 act conf inactive
Cc1cc(C)c2c(ccc3cccc[n+]32)c1	TRPC6 inhibitor -7.6 | HEK293 MPD ctr-2 -260% | HEK293 MPD ctr 2-2 96% | TRPC4/MOR mod -40% | TRPC4 ctr inh 2 60% | TRPC6 inh conf 69% | TRPC6 act conf inactive
CC1CN(c2ccc([N+](=O)[O-])c(N3CCCCC3)c2)CCN1 (stereo not drawn)	TRPC6 inhibitor -5.3 | HEK293 MPD ctr-2 inactive | HEK293 MPD ctr 2-2 inactive | TRPC4/MOR mod -10% | TRPC4 ctr inh 2 inactive | TRPC6 inh conf inactive | TRPC6 act conf inactive
CN1C2CCC1CC(OC(c1ccccc1)c1ccccc1N)C2 (stereo not drawn)	TRPC6 inhibitor -5.56 | HEK293 MPD ctr-2 110.5% | HEK293 MPD ctr 2-2 92.5% | TRPC4/MOR mod 21.0% | TRPC4 ctr inh 2 40.5% | TRPC6 inh conf 87.5%
CCC[N+]12CCC(CC1)C(C(O)(c1ccccc1)c1ccccc1)C2 (stereo not drawn)	none
CC/C(=N\Nc1ccccc1)c1c(O)n(-c2ccccc2)c(=O)[nH]c1=O	none
CCOC(=O)C1(CCc2ccccc2)CCN(Cc2csc(C(C)=O)c2)CC1	TRPC4 agonist 49
CC1CN(c2ccc([N+](=O)[O-])c3cccnc23)CC(C)N1 (stereo not drawn)	TRPC6 inhibitor -10, TRPC4 agonist 104 | HEK293 MPD ctr-2 -358% | HEK293 MPD ctr 2-2 inactive | TRPC4/MOR mod -60% | TRPC4 ctr inh 2 64% | TRPC6 inh conf 58% | TRPC6 act conf inactive
CN(C)CCCN=Cc1c(O)n(CCc2ccccc2)c(=O)[nH]c1=O	none
C#CCN1C(=O)C2(C(C#N)=C(N)OC(C)=C2C(=O)OCc2ccccc2)c2ccccc21 (stereo not drawn)	TRPC4 PAM 29
Cc1ccc(C2CC3CCC(C2)N3Cc2ccccc2F)cc1 (stereo not drawn)	TRPC6 act 13.4 | HEK293 MPD ctr-2 127.0% | HEK293 MPD ctr 2-2 inactive | TRPC4/MOR mod 49.0% | TRPC4 ctr inh 2 42.5% | TRPC6 inh conf inactive | TRPC6 act conf 57.5%
